The test system of data set [1] is Human immunodeficiency virus 1. Kind of data set: Antiviral activity against HIV1 infected human MT4 cells. In kind it is functional, organism-based. The note with it: Human immunodeficiency virus 1, MT4.
Data set [2] can be described thus: Chemical stability in RPMI1640 medium at pH 7.5. It is filed as physicochemical. The essentials: (§1)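 Compound at an initial 50 µM was incubated in water (pH 6.8) or RPMI 1640 (pH 7.5). Samples were analysed by on-line ISRP-cleaning HPLC: TEAA 20 mM pH 6.9 wash, then 0–80% acetonitrile gradient, UV 267 nm. Products were identified by HPLC/MS or co-injection. Half-lives came from pseudo-first-order mono- or polyexponential fits of peak areas. Mean of two experiments.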

A short description of data set [3]: Cytotoxicity against human thymidine kinase-deficient CEM cells. In kind it is cell-based, CCRF-CEM.
The nature of data set [4]: Lipophilicity, log P of the compound. In kind it is physicochemical. The conditions noted are these: octanol/water. The essentials: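 Log P values were calculated with software, not measured experimentally.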
The nature of data set [5]: Stability in human CEM-SS cell culture medium. In kind it is ADME, cell-based. The essentials: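 Compound at an initial 50 µM was incubated in culture medium of 90% RPMI 1640 plus 10% fetal calf serum, heat-inactivated 30 min at 56 °C. Analysis was by on-line ISRP-cleaning HPLC (0–80% acetonitrile in 20 mM TEAA pH 6.9, 267 nm) with HPLC/MS or co-injection identification. Half-lives came from pseudo-first-order exponential fits. Mean of three experiments.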

In data set [6] the test system is Human immunodeficiency virus 1. Kind of data set: Antiviral activity against HIV1 infected human thymidine kinase-deficient CEM cells. In kind it is functional, organism-based. The note with it: Human immunodeficiency virus 1, CCRF-CEM.
A short description of data set [7]: Cytotoxicity against human MT4 cells. In kind it is cell-based.
Data set [8] in a line: Stability in human CEM-SS cell extracts. It is filed as ADME, cell-based. In short, it runs like this:
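CEM-SS cell extracts were incubated with compound at an initial 50 µM. Samples were analysed by on-line ISRP-cleaning HPLC (0–80% acetonitrile gradient in 20 mM TEAA pH 6.9, detection 267 nm), with metabolites identified by HPLC/MS or co-injection. Half-lives came from pseudo-first-order mono- or polyexponential regression. Mean of three experiments.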

Data set [9] in a line: Chemical stability in water at pH 6.8. In kind it is physicochemical. The essentials: as §1
The subject of data set [10] is Human immunodeficiency virus 1. Kind of data set: Antiviral activity against HIV1 infected human CEM-SS cells. It is filed as functional, organism-based. The conditions noted are these: Human immunodeficiency virus 1, CEM-SS.
Data set [11] in a line: Cytotoxicity against human CEM-SS cells. It is filed as cell-based.
Data set [12] is described as follows: Aqueous solubility of the compound. It is filed as physicochemical.

≈ marks a conversion by molar mass, not a printed value.

In the case of `Cc1cn([C@H]2C[C@H](N=[N+]=[N-])[C@@H](COP(=O)(OCCSC(=O)[C@@H](N)C(C)C)Oc3ccccc3)O2)c(=O)[nH]c1=O` (stereo partly specified), the EC50 (usually the concentration giving half of the maximal effect) stood at 0.004 µM in [1], 81 µM in data set [6] and 0.001 µM in data set [10]. The half-life (commonly the time in which the quantity being followed falls by half) in data set [2] was less than 0.0167 h; in [5], less than 0.0167 h; in [8] it was less than 0.0167 h; in data set [9] it was 1820 h. The CC50 in [3], in [7] and in data set [11] was more than 120 µM throughout. In data set [4] (read-out: logP), the lipophilicity (logP) (commonly a log measure of how a compound divides between an organic and an aqueous phase) stood at 2.

On to `Cc1cn([C@H]2C[C@H](N=[N+]=[N-])[C@@H](COP(=O)(OCCSC(=O)C(C)(C)CO)Oc3ccccc3)O2)c(=O)[nH]c1=O` (stereo partly specified), for which the figures for the EC50 in data set [1], in data set [6] and in data set [10] were 0.03 µM, 3.9 µM and 0.006 µM, respectively. In addition, the CC50 in data set [3], in data set [7] and in data set [11] was more than 130 µM in each case. Further, in data set [4] (read-out: logP), the logP was determined as 2. Moreover, the half-life in data set [5] is 331 h; in data set [8], 14.8 h. Further, the concentration in solution in data set [12] (solubility) came to 6640 µg/mL (≈ 11.4 mM).

Consider `Cc1cn([C@H]2C[C@H](N=[N+]=[N-])[C@@H](COP(=O)(OCCSC(=O)C(C)(CO)CO)Oc3ccccc3)O2)c(=O)[nH]c1=O` (stereo partly specified), for which the EC50 in data set [1] was 0.074 µM; in data set [6] it was more than 100 µM; in data set [10], 0.012 µM. The CC50 in [3], in data set [7] and in [11] was more than 150 µM in each case. Moreover, the logP in data set [4] (read-out: logP) amounted to 2. Further, the half-life in [5] was 211 h; in data set [8], 178 h. For the same molecule, in data set [12], the concentration in solution (solubility) came to 60600 µg/mL (≈ 101 mM).

For the molecule `Cc1cn([C@H]2C[C@H](N=[N+]=[N-])[C@@H](COP(=O)(OCCSC(=O)C(C)(C)C)Oc3ccccc3)O2)c(=O)[nH]c1=O` (stereo partly specified), the EC50 in data set [1] was determined as 0.81 µM; in [6] it was 0.45 µM; in data set [10], 0.015 µM. Also, the CC50 in data set [3], in data set [7] and in [11] was more than 10 µM throughout. The logP in data set [4] was determined as 2. Moreover, the figures for the half-life in data set [5] and in data set [8] were 607 h and 1.5 h, respectively. Further, the solubility – broadly, how much of the substance goes into solution per volume – in data set [12] stood at 57 µg/mL (≈ 0.1 mM).

Take `Cc1cn([C@H]2C[C@H](N=[N+]=[N-])[C@@H](COP(=O)(OCCSC(=O)C(C)(C)NC(=O)OC(C)(C)C)Oc3ccccc3)O2)c(=O)[nH]c1=O` (stereo partly specified): the half-life was more than 288 h in data set [2], 338 h in data set [5], 40.8 h in data set [8] and more than 480 h in data set [9].

On to `Cc1cn([C@H]2C[C@H](N=[N+]=[N-])[C@@H](COP(=O)(OCCSC(=O)[C@@H](NC(=O)OC(C)(C)C)C(C)C)Oc3ccccc3)O2)c(=O)[nH]c1=O` (stereo partly specified), for which the half-life in data set [2] is more than 216 h; in [5] it was 197 h; in data set [8], 106 h; in [9], more than 960 h.

For `Cc1cn([C@H]2C[C@H](N=[N+]=[N-])[C@@H](COP(=O)(OCCSC(=O)C(C)(C)N)Oc3ccccc3)O2)c(=O)[nH]c1=O` (stereo partly specified), the figures for the EC50 in [1], in [6] and in data set [10] were 0.054 µM, 90 µM and 0.009 µM, respectively. Further, the half-life in data set [2] was 0.1 h; in data set [5] it was less than 0.0167 h; in data set [8] it was 0.133 h; in data set [9], more than 144 h. The CC50 in data set [3], in [7] and in data set [11] was more than 120 µM each time. Moreover, the logP in data set [4] (read-out: logP) worked out at 2.

In the case of `Cc1cn([C@H]2C[C@H](N=[N+]=[N-])[C@@H](CO)O2)c(=O)[nH]c1=O` [ZIDOVUDINE], the EC50 in data set [1] was 0.015 µM; in data set [6], more than 100 µM; in [10] it was 0.003 µM. For the same molecule, the CC50 in data set [3], in data set [7] and in data set [11] was more than 100 µM each time.

Values taken from ChEMBL document CHEMBL1155793, “Phenyl phosphotriester derivatives of AZT: variations upon the SATE moiety” (Bioorg Med Chem, 2008).
